The source of these data is ChEMBL document CHEMBL4364321, “Expedient assembly of Oligo-LacNAcs by a sugar nucleotide regeneration system: Finding the role of tandem LacNAc and sialic acid position towards siglec binding” (Eur J Med Chem, 2019).

Calls of active or inactive are those of the source. No cut-off for these calls is given here.

The target in test [1] is T1, Sialic acid-binding Ig-like lectin 7 (Homo sapiens, UniProt Q9Y286). As to the kind of experiment: Binding affinity to recombinant human Fc-fused siglec-7 by fluorescence based glycan microarray analysis. Summed up: (§1)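 Azidoglycans CuAAC-coupled onto alkyne-modified glass (10% zwitterionic silane mix), five replicate spots each, remaining alkynes capped with azido-ethylene glycol. Slides blocked 0.5 h in 3% BSA/PBS, then probed 1 h at rt with Fc-Siglec (10 µg/mL) premixed 1:1 with Fc-specific anti-human IgG-Cy3 (10 µg/mL) in PBS/0.1% BSA. After PBST washes, Cy3 fluorescence was scanned and averaged over replicates.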
T1 sequence (Q9Y286 whole entry, the tested form may be a part): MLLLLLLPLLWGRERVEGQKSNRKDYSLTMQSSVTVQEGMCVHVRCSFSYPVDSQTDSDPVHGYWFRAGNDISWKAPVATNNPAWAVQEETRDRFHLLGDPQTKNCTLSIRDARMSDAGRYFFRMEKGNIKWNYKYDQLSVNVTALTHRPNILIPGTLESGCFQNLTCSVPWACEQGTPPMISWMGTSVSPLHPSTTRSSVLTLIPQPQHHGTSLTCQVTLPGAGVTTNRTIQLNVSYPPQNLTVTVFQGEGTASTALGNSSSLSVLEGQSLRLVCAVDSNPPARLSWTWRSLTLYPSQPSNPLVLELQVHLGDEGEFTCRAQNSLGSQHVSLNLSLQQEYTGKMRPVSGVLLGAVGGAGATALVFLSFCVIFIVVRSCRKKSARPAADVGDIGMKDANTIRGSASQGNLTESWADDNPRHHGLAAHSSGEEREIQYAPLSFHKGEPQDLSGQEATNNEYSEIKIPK

Test [2] deals with Sialic acid-binding Ig-like lectin 9 (Homo sapiens) (UniProt Q9Y336). Nature of the test: Binding affinity to recombinant human Fc-fused siglec-9 by fluorescence based glycan microarray analysis. Summed up: as §1
Sequence of Sialic acid-binding Ig-like lectin 9 (Homo sapiens) (Q9Y336 whole entry, the tested form may be a part): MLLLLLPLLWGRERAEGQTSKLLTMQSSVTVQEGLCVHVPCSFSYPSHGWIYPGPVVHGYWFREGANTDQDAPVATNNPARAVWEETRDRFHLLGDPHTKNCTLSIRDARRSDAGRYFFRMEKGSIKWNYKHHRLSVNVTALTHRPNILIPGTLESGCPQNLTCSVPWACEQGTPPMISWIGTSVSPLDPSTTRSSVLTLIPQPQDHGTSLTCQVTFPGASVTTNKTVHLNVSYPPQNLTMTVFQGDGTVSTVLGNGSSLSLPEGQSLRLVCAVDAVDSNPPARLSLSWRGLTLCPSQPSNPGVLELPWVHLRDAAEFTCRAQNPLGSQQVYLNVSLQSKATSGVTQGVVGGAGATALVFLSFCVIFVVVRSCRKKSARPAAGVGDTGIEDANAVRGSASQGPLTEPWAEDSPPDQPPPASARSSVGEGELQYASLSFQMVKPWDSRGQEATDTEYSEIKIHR
Test [3] has as its target B-cell receptor CD22 (Homo sapiens) (UniProt P20273). As to the kind of experiment: Binding affinity to recombinant human Fc-fused siglec-2 by fluorescence based glycan microarray analysis. In outline: as §1
In test [4] the target is T1, Sialic acid-binding Ig-like lectin 7. Nature of the test: Binding affinity to recombinant human Fc-fused siglec-7 after 1 hr by fluorescence based glycan microarray analysis. In outline: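 Surface KD determination on the same glycan microarray. Fc-Siglec-7 was applied at 0.735–588 nM (13 concentrations) for 1 h at rt and washed with PBST, then detected with anti-human IgG-Cy3 (10 µg/mL) for 0.5 h. Fluorescence was plotted against Siglec concentration and fitted to y = Bmax·x/(KD + x).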

Test [5] deals with T2, Sialic acid-binding Ig-like lectin 14 (Homo sapiens) (UniProt Q08ET2).
T2 sequence (whole entry): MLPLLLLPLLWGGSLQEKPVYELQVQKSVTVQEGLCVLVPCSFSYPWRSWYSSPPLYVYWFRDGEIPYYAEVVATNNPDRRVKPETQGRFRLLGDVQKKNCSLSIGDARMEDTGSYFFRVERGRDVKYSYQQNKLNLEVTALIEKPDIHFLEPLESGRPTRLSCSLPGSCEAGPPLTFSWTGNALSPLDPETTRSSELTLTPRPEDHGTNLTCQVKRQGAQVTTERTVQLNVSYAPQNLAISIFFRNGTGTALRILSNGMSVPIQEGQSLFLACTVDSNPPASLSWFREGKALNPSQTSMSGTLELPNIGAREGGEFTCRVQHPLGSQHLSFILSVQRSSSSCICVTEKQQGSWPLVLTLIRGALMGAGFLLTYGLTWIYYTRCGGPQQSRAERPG
Nature of the test: Binding affinity to recombinant human Fc-fused siglec-14 by fluorescence based glycan microarray analysis. In outline: as §1

For test [6], the target named is T3, Sialic acid-binding Ig-like lectin 15 (Homo sapiens) (UniProt Q6ZMC9).
T3 sequence (whole entry): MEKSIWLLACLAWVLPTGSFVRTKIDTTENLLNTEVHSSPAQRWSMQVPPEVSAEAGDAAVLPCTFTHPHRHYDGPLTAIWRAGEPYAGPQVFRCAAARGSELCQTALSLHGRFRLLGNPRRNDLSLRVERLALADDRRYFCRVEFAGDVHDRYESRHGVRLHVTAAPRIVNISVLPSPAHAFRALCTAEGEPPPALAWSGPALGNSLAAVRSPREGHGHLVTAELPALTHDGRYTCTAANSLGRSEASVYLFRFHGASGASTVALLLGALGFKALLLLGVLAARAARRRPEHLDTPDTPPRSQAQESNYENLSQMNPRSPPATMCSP
As to the kind of experiment: Binding affinity to recombinant human Fc-fused siglec-15 by fluorescence based glycan microarray analysis. Summed up:
as §1

The target of test [7] is T1, Sialic acid-binding Ig-like lectin 7. As to the kind of experiment: Binding affinity to recombinant human Fc-fused siglec-7 expressed in CHO cells measured over 180 secs. The class given is cell-based.

Sequence of B-cell receptor CD22 (Homo sapiens) (P20273 whole entry, the tested form may be a part): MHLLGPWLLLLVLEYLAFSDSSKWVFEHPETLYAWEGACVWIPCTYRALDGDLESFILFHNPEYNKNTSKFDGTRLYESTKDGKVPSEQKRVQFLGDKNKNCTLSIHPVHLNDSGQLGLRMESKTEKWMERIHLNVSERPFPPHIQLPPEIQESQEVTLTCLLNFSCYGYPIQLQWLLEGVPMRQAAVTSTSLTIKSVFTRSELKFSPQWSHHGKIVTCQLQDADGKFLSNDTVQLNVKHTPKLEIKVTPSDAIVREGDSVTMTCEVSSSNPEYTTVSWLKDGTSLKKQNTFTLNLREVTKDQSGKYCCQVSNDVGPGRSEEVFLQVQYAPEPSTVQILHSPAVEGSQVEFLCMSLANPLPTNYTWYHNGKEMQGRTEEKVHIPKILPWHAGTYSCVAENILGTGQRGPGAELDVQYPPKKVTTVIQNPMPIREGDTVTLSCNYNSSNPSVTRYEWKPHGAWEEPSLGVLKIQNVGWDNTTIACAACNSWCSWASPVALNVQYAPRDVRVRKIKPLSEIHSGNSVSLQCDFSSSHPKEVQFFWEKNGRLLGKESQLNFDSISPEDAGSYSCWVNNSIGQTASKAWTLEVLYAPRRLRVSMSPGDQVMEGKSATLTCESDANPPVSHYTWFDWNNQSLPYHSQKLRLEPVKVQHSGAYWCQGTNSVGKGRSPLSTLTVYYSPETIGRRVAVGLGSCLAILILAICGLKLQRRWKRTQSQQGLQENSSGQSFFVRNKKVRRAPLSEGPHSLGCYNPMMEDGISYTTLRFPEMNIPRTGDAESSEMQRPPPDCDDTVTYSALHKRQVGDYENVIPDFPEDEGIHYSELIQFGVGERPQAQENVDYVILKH

On to `CC(=O)N[C@H]1[C@H]([C@H](O)[C@H](O)CO)O[C@@](O[C@H]2[C@@H](O)[C@@H](CO)O[C@@H](O[C@H]3[C@H](O)[C@@H](O)[C@H](OCCCCCCN=[N+]=[N-])O[C@@H]3CO)[C@@H]2O)(C(=O)O)C[C@@H]1O`, for which, in test [1], the result was inactive. Further, in test [2], the result was Active.

Consider `CC(=O)N[C@H]1[C@H](OCCCCCCN=[N+]=[N-])O[C@H](CO)[C@@H](O[C@@H]2O[C@H](CO)[C@H](O)[C@H](O[C@@H]3O[C@H](CO)[C@@H](O)[C@@H](O[C@@H]4O[C@H](CO[C@]5(C(=O)O)C[C@H](O)[C@@H](NC(C)=O)[C@H]([C@H](O)[C@H](O)CO)O5)[C@H](O)[C@H](O)[C@H]4O)[C@H]3NC(C)=O)[C@H]2O)[C@@H]1O`, for which the result in test [3] and in test [2] was Active. Further, the result in test [1] was inactive.

Broadly, the Kd is the concentration at which binding is half-saturated. As for `CC(=O)N[C@H]1[C@H]([C@@H](O)[C@@H](CO)O[C@]2(C(=O)O)C[C@H](O)[C@@H](NC(C)=O)[C@H]([C@@H](O)[C@@H](CO)O[C@]3(C(=O)O)C[C@H](O)[C@@H](NC(C)=O)[C@H]([C@H](O)[C@H](O)CO)O3)O2)O[C@@](O[C@H]2[C@@H](O)[C@@H](CO)O[C@@H](O[C@H]3[C@H](O)[C@@H](O)[C@H](OCCCCCCN=[N+]=[N-])O[C@@H]3CO)[C@@H]2O)(C(=O)O)C[C@@H]1O`, in test [4], the Kd amounted to 48.7 nM.

For the molecule `CC(=O)N[C@H]1[C@H](OCCCCCCN=[N+]=[N-])O[C@H](CO)[C@@H](O[C@@H]2O[C@H](CO)[C@H](O)[C@H](O[C@@H]3O[C@H](CO)[C@@H](O)[C@@H](O[C@@H]4O[C@H](CO)[C@H](O)[C@H](O[C@@H]5O[C@H](CO)[C@@H](O)[C@@H](O[C@@H]6O[C@H](CO[C@]7(C(=O)O)C[C@H](O)[C@@H](NC(C)=O)[C@H]([C@H](O)[C@H](O)CO)O7)[C@H](O)[C@H](O)[C@H]6O)[C@H]5NC(C)=O)[C@H]4O)[C@H]3NC(C)=O)[C@H]2O)[C@@H]1O`, the result in test [3] and in test [2] was Active. Also, the outcome in test [1] was inactive.

On to `CC(=O)N[C@H]1[C@H](OCCCCCCN=[N+]=[N-])O[C@H](CO)[C@@H](O[C@@H]2O[C@H](CO)[C@H](O)[C@H](O[C@]3(C(=O)O)C[C@H](O)[C@@H](NC(C)=O)[C@H]([C@H](O)[C@H](O)CO)O3)[C@H]2O)[C@@H]1O[C@@H]1O[C@@H](C)[C@@H](O)[C@@H](O)[C@@H]1O`, for which the outcome in test [2] was Active.

Consider `CC(=O)N[C@H]1[C@H](OCCCCCCN=[N+]=[N-])O[C@H](CO)[C@@H](O[C@@H]2O[C@H](CO)[C@H](O)[C@H](O[C@]3(C(=O)O)C[C@H](O)[C@@H](NC(C)=O)[C@H]([C@H](O)[C@H](O)CO)O3)[C@H]2O)[C@@H]1O`, for which, in test [1], the result was inactive. For the same molecule, the outcome in test [2] and in test [5] was Active.

`CC(=O)N[C@H]1[C@H]([C@H](O)[C@H](O)CO)O[C@@](OC[C@H]2O[C@@H](O[C@H]3[C@H](O)[C@@H](O)[C@H](OCCCCCCN=[N+]=[N-])O[C@@H]3CO)[C@H](O)[C@@H](O)[C@H]2O)(C(=O)O)C[C@@H]1O`: the result in test [3], in test [1] and in test [2] was Active.

For the molecule `CC(=O)N[C@H]1[C@H](OCCCCCCN=[N+]=[N-])O[C@H](CO)[C@@H](O[C@@H]2O[C@H](CO)[C@H](O)[C@H](O[C@]3(C(=O)O)C[C@H](O)[C@@H](NC(C)=O)[C@H]([C@@H](O)[C@@H](CO)O[C@]4(C(=O)O)C[C@H](O)[C@@H](NC(C)=O)[C@H]([C@H](O)[C@H](O)CO)O4)O3)[C@H]2O)[C@@H]1O`, the outcome in test [5] was Active. The Kd in test [4] was 43.3 nM.

`CC(=O)N[C@H]1[C@H](OCCCCCCN=[N+]=[N-])O[C@H](CO)[C@@H](O[C@@H]2O[C@H](CO)[C@H](O)[C@H](O[C@@H]3O[C@H](CO)[C@@H](O)[C@@H](O[C@@H]4O[C@H](CO[C@]5(C(=O)O)C[C@H](O)[C@@H](NC(C)=O)[C@H]([C@H](O)[C@H](O)CO)O5)[C@H](O)[C@H](O[C@]5(C(=O)O)C[C@H](O)[C@@H](NC(C)=O)[C@H]([C@H](O)[C@H](O)CO)O5)[C@H]4O)[C@H]3NC(C)=O)[C@H]2O)[C@@H]1O`: the result in test [3] and in test [6] was inactive.

In the case of `CC(=O)N[C@H]1[C@H](OCCCCCCN=[N+]=[N-])O[C@H](CO)[C@@H](O[C@@H]2O[C@H](CO)[C@H](O)[C@H](O[C@@H]3O[C@H](CO)[C@@H](O[C@@H]4O[C@H](CO)[C@H](O)[C@H](O[C@]5(C(=O)O)C[C@H](O)[C@@H](NC(C)=O)[C@H]([C@@H](O)[C@@H](CO)O[C@]6(C(=O)O)C[C@H](O)[C@@H](NC(C)=O)[C@H]([C@H](O)[C@H](O)CO)O6)O5)[C@H]4O)[C@H](O)[C@H]3NC(C)=O)[C@H]2O)[C@@H]1O`, in test [1], the result was inactive.

For the molecule `CC(=O)N[C@H]1[C@H]([C@H](O)[C@H](O)CO)O[C@@](OC[C@H]2O[C@@H](O[C@H]3[C@H](O)[C@@H](O)[C@H](OCCCCCCN=[N+]=[N-])O[C@@H]3CO)[C@H](O)[C@@H](O[C@]3(C(=O)O)C[C@H](O)[C@@H](NC(C)=O)[C@H]([C@H](O)[C@H](O)CO)O3)[C@H]2O)(C(=O)O)C[C@@H]1O`, the result in test [3] was inactive. The result in test [1], in test [5] and in test [6] was Active. Also, the Kd in test [4] was determined as 26.8 nM.

Regarding `CC(=O)N[C@H]1[C@H]([C@@H](O)[C@@H](CO)O[C@]2(C(=O)O)C[C@H](O)[C@@H](NC(C)=O)[C@H]([C@H](O)[C@H](O)CO)O2)O[C@@](O[C@H]2[C@@H](O)[C@@H](CO)O[C@@H](O[C@H]3[C@H](O)[C@@H](O)[C@H](OCCCCCCN=[N+]=[N-])O[C@@H]3CO)[C@@H]2O)(C(=O)O)C[C@@H]1O`, the outcome in test [5] was Active. For the same molecule, the Kd stood at 32.7 nM in test [4] and 60 nM in test [7].

Regarding `CC(=O)N[C@H]1[C@H](OCCCCCCN=[N+]=[N-])O[C@H](CO)[C@@H](O[C@@H]2O[C@H](CO[C@]3(C(=O)O)C[C@H](O)[C@@H](NC(C)=O)[C@H]([C@H](O)[C@H](O)CO)O3)[C@H](O)[C@H](O[C@]3(C(=O)O)C[C@H](O)[C@@H](NC(C)=O)[C@H]([C@H](O)[C@H](O)CO)O3)[C@H]2O)[C@@H]1O`, the result in test [3] was inactive. In addition, the result in test [1], in test [2], in test [5] and in test [6] was Active. For the same molecule, in test [4], the Kd stood at 38.7 nM.

`CC(=O)N[C@H]1[C@H](OCCCCCCN=[N+]=[N-])O[C@H](CO)[C@@H](O[C@@H]2O[C@H](CO)[C@H](O)[C@H](O[C@]3(C(=O)O)C[C@H](O)[C@@H](NC(C)=O)[C@H]([C@@H](O)[C@@H](CO)O[C@]4(C(=O)O)C[C@H](O)[C@@H](NC(C)=O)[C@H]([C@@H](O)[C@@H](CO)O[C@]5(C(=O)O)C[C@H](O)[C@@H](NC(C)=O)[C@H]([C@H](O)[C@H](O)CO)O5)O4)O3)[C@H]2O)[C@@H]1O`: the Kd in test [4] was found to be 54.1 nM.

With `CC(=O)N[C@H]1[C@H](OCCCCCCN=[N+]=[N-])O[C@H](CO)[C@@H](O[C@@H]2O[C@H](CO[C@]3(C(=O)O)C[C@H](O)[C@@H](NC(C)=O)[C@H]([C@H](O)[C@H](O)CO)O3)[C@H](O)[C@H](O[C@@H]3O[C@H](CO)[C@@H](O)[C@H](O)[C@H]3NC(C)=O)[C@H]2O)[C@@H]1O`, the result in test [3] was inactive. In test [2], the outcome was Active.
